One block for each compound: values may come before it.
How the values were obtained:
[1] = Oral bioavailability in CD rat at 3 mg/kg; assay type: ADME, organism-based; settings: in vivo
How it was run: (§1)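 Male CD rats cannulated in the femoral and jugular veins, n = 3, crossover design. Day 1: 1 h iv infusion at 1 mg/kg (0.2 mg/mL in ≤5% DMSO/≥95% 10% Kleptose in saline, 5 mL/kg/h). Day 2: oral gavage at 3 mg/kg (0.6 mg/mL in 1% methylcellulose, 5 mL/kg). Blood assayed by LC–MS/MS after acetonitrile precipitation.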

[2] = Dissociation constant, pKa of the compound; assay type: physicochemical
[3] = Half life in CD rat at 1 mg/kg, iv; assay type: ADME, organism-based; settings: in vivo
How it was run: (§2)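 Male CD rats carried femoral vein (dosing) and jugular vein (sampling) cannulae and recovered at least 2 days. They received a 1 h iv infusion at 5 mL kg−1 h−1, target 1 mg/kg, at 0.2 mg/mL in DMSO/10% Kleptose in saline (≤5%:≥95%). pH was adjusted to 8.0 if needed and the solution filtered. Definitive studies used n = 3 in crossover; others used single animals.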

[4] = Lipophilicity, log D of the compound at pH 7.4; assay type: physicochemical; settings: buffer
Rattus norvegicus [5] = assay: Dose normalized AUC in Sprague-Dawley rat at 24 mg/kg, po QD measured on day 4; assay type: ADME, organism-based; settings: in vivo
How it was run: (§3)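 Male CD rats (226−325 g), n = 3, given the compound once daily by oral gavage for 4 days. Vehicle was 1% (w/v) methylcellulose aq suspension at 3−6 mg/mL, dosed at 5 mL/kg (target 15−30 mg/kg). Tail vein blood was taken on days 1 and 4 up to 24 h postdose. Blood was diluted 1:1 with water, extracted by acetonitrile protein precipitation and analysed by LC−MS/MS against calibration standards in diluted blood.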

[6] = AUC in Sprague-Dawley rat at 24 mg/kg, po QD measured on day 1; assay type: ADME, organism-based; settings: in vivo; how it was run: as §3
[7] = Cmax in Sprague-Dawley rat at 24 mg/kg, po QD measured on day 1; assay type: ADME, organism-based; design: dose 24 mg/kg, route oral; settings: in vivo; how it was run: as §3
[8] = Cmax in Sprague-Dawley rat at 24 mg/kg, po QD measured on day 4; assay type: ADME, organism-based; design: dose 24 mg/kg, route oral; settings: in vivo; how it was run: as §3
CYP1A1 [9] = assay: Induction of CYP1A1 mRNA expression in Sprague-Dawley rat hepatic microsomes at 24 mg/kg, po QD for 4 days relative to control; assay type: ADME, organism-based, Liver; settings: read-out: FC
How it was run: (§4)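 Male CD rats (226–325 g, n = 3) were dosed by oral gavage once daily for 4 days as a 1% w/v aqueous methylcellulose suspension (3–6 mg/mL, 5 mL/kg). At the end of the study, a left lateral liver lobe section was placed in RNALater and homogenised in TRIzol. RNA was purified, DNase-treated and converted to cDNA, and Cyp1a1 was read on low-density TaqMan arrays.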

[10] = Volume of distribution at steady state in CD rat at 1 mg/kg, iv; assay type: ADME, organism-based; settings: in vivo, read-out: Vdss; how it was run: as §1
CYP1A2 [11] = assay: Induction of CYP1A2 mRNA expression in Sprague-Dawley rat hepatic microsomes at 24 mg/kg, po QD for 4 days relative to control; assay type: ADME, organism-based, Liver; settings: read-out: FC
[12] = Blood clearance in CD rat at 1 mg/kg, iv; assay type: ADME, organism-based; how it was run: as §2
Rattus norvegicus [13] = assay: Dose normalized AUC in Sprague-Dawley rat at 24 mg/kg, po QD measured on day 1; assay type: ADME, organism-based; settings: in vivo; how it was run: as §3
[14] = AUC in Sprague-Dawley rat at 24 mg/kg, po QD measured on day 4; assay type: ADME, organism-based; settings: in vivo; how it was run: as §3
CYP1A2 [15] = assay: Induction of CYP1A2 mRNA expression in rat hepatocytes at 10 uM by Taqman analysis relative to control; assay type: ADME, cell-based, Hepatocyte; settings: read-out: FC
CYP1A2 [16] = assay: Induction of CYP1A2 mRNA expression in rat hepatic microsomes at 30 mg/kg, po QD for 7 days relative to control; assay type: ADME, organism-based, Liver; settings: read-out: FC
How it was run: (§5)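 Male rats dosed orally once daily for 7 days. Hepatic mRNA measured by Taqman and expressed as fold induction versus control animals.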

CYP1A1 [17] = assay: Induction of CYP1A1 mRNA expression in rat hepatic microsomes at 30 mg/kg, po QD for 7 days relative to control; assay type: ADME, organism-based, Liver; settings: read-out: FC; how it was run: as §5
CYP1A2 [18] = biological target: T1, CYP1A2 (Homo sapiens, UniProt P05177); assay: Induction of CYP1A2-mediated 7-ethoxyresorufin O-deethylase activity in human hepatocytes at 5 uM after 10 mins by fluorescence assay relative to control; assay type: ADME, cell-based, Hepatocyte; settings: probe 7-ethoxyresorufin, read-out: FC
T1 sequence (P05177 whole entry): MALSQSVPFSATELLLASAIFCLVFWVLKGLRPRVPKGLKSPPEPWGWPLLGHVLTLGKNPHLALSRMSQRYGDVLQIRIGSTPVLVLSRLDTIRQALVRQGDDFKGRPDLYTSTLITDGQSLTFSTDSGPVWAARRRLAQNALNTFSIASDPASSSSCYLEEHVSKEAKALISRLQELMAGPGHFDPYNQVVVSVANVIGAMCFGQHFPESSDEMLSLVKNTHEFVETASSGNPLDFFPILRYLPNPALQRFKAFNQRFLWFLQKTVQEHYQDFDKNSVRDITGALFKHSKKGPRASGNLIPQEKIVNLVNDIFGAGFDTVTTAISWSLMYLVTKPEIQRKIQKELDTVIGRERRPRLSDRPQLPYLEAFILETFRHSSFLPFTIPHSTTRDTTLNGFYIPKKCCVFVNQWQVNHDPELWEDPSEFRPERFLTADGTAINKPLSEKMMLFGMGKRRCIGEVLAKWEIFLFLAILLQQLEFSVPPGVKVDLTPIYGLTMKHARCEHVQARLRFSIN
How it was run: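 Human hepatocytes were treated for 48 h (re-dosed at 24 h), washed, then incubated with 0.5 μM ethoxyresorufin in serum-free medium for 10 min at 37 °C. Resorufin fluorescence read at Ex 530/Em 590 nm. Rate in fluorescence units/min expressed as fold over solvent control.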

CYP1A2 [19] = assay: Induction of CYP1A2 mRNA expression in human hepatocytes at 10 uM relative to control; assay type: ADME, cell-based, Hepatocyte; settings: read-out: FC
CYP1A1 [20] = assay: Induction of CYP1A1 mRNA expression in rat hepatocytes at 10 uM by Taqman analysis relative to control; assay type: ADME, cell-based, Hepatocyte; settings: read-out: FC
[21] = Cmax in Sprague-Dawley rat at 19 mg/kg, po QD measured on day 4; assay type: ADME, organism-based; design: dose 19 mg/kg, route oral; settings: in vivo; how it was run: as §3
[22] = AUC in Sprague-Dawley rat at 19 mg/kg, po QD measured on day 1; assay type: ADME, organism-based; settings: in vivo; how it was run: as §3
CYP1A1 [23] = assay: Induction of CYP1A1 mRNA expression in Sprague-Dawley rat hepatic microsomes at 19 mg/kg, po QD for 4 days relative to control; assay type: ADME, organism-based, Liver; settings: read-out: FC; how it was run: as §4
CYP1A2 [24] = assay: Induction of CYP1A2 mRNA expression in Sprague-Dawley rat hepatic microsomes at 19 mg/kg, po QD for 4 days relative to control; assay type: ADME, organism-based, Liver; settings: read-out: FC
Rattus norvegicus [25] = assay: Dose normalized AUC in Sprague-Dawley rat at 19 mg/kg, po QD measured on day 4; assay type: ADME, organism-based; settings: in vivo; how it was run: as §3
Rattus norvegicus [26] = assay: Dose normalized AUC in Sprague-Dawley rat at 19 mg/kg, po QD measured on day 1; assay type: ADME, organism-based; settings: in vivo; how it was run: as §3
[27] = Cmax in Sprague-Dawley rat at 19 mg/kg, po QD measured on day 1; assay type: ADME, organism-based; design: dose 19 mg/kg, route oral; settings: in vivo; how it was run: as §3
[28] = AUC in Sprague-Dawley rat at 19 mg/kg, po QD measured on day 4; assay type: ADME, organism-based; settings: in vivo; how it was run: as §3

bioavailability [1]: 67%
pKa [2]: 8.1
half-life [3]: 8.1 h
logD [4]: 2.63
AUC/dose (Rattus norvegicus [5]): 55 kg·min/L
AUC [6]: 15.3 µg·h/mL
Cmax [7]: 1.01 µg/mL
Cmax [8]: 1.22 µg/mL
fold induction at 96 h (CYP1A1 [9]): 100
Vd [10]: 10.9 L/kg
fold induction at 96 h (CYP1A2 [11]): 2
clearance [12]: 1.32 L/h/kg
AUC/dose (Rattus norvegicus [13]): 38 kg·min/L
AUC [14]: 21.3 µg·h/mL
SMILES: CC(C)Nc1ncc(-c2nc(-c3ccc4c(c3)CCN(C(CO)CO)CC4)no2)cc1C#N

fold induction at 10 µM (CYP1A2 [15]): < 1
fold induction at 168 h (CYP1A2 [16]): 1
fold induction at 168 h (CYP1A1 [17]): 3
fold induction at 10 min, 5 µM (CYP1A2 [18]): 1.1
fold induction at 10 µM (CYP1A2 [19]): 0.2
fold induction at 10 µM (CYP1A1 [20]): < 1
SMILES: Cc1c(-c2noc(-c3ccc(OC(C)C)c(C#N)c3)n2)ccc2c1CCN(CCC(=O)O)C2

Cmax [21]: 2.32 µg/mL
pKa [2]: 7.2
AUC [22]: 19.1 µg·h/mL
fold induction at 96 h (CYP1A1 [23]): 1.7
fold induction at 96 h (CYP1A2 [24]): 1
AUC/dose (Rattus norvegicus [25]): 89 kg·min/L
AUC/dose (Rattus norvegicus [26]): 61 kg·min/L
logD [4]: 2.33
Cmax [27]: 1.75 µg/mL
AUC [28]: 27.8 µg·h/mL
SMILES: Cc1c(-c2nnc(-c3ccc(OC(C)C)c(C#N)c3)s2)ccc2c1CCN(C(CO)CO)C2

Source: ChEMBL document CHEMBL3627702, “Navigating CYP1A Induction and Arylhydrocarbon Receptor Agonism in Drug Discovery. A Case History with S1P1 Agonists” (J Med Chem, 2015)
